Measurements taken from ChEMBL document CHEMBL1133762, “Aureobasidins: structure-activity relationships for the inhibition of the human MDR1 P-glycoprotein ABC-transporter” (J Med Chem, 2000).
Converted amounts (≈) assume the structure as drawn. Square brackets hold non-standard residues; d marks the D form. Peptide text beside a SMILES is read from it. Hmp(2R,3S) = CC[C@H](C)[C@@H](O)C(=O)O; NMeVal(β-OH) = CN[C@H](C(=O)O)C(C)(C)O; NMeF = CN[C@@H](Cc1ccccc1)C(=O)O; NMeV = CN[C@H](C(=O)O)C(C)C

Experiments:
[1] = biological target: P-glycoprotein (ABCB1, MDR1) (Homo sapiens, UniProt P08183); test: (§1) Human MDR1 Pgp inhibitory activity by using standard calcein-AM efflux method with the human leukemia CEM cells.; type: cell-based, CCRF-CEM; conditions: probe calcein-AM
Sequence of P-glycoprotein (ABCB1, MDR1) (P08183 whole entry): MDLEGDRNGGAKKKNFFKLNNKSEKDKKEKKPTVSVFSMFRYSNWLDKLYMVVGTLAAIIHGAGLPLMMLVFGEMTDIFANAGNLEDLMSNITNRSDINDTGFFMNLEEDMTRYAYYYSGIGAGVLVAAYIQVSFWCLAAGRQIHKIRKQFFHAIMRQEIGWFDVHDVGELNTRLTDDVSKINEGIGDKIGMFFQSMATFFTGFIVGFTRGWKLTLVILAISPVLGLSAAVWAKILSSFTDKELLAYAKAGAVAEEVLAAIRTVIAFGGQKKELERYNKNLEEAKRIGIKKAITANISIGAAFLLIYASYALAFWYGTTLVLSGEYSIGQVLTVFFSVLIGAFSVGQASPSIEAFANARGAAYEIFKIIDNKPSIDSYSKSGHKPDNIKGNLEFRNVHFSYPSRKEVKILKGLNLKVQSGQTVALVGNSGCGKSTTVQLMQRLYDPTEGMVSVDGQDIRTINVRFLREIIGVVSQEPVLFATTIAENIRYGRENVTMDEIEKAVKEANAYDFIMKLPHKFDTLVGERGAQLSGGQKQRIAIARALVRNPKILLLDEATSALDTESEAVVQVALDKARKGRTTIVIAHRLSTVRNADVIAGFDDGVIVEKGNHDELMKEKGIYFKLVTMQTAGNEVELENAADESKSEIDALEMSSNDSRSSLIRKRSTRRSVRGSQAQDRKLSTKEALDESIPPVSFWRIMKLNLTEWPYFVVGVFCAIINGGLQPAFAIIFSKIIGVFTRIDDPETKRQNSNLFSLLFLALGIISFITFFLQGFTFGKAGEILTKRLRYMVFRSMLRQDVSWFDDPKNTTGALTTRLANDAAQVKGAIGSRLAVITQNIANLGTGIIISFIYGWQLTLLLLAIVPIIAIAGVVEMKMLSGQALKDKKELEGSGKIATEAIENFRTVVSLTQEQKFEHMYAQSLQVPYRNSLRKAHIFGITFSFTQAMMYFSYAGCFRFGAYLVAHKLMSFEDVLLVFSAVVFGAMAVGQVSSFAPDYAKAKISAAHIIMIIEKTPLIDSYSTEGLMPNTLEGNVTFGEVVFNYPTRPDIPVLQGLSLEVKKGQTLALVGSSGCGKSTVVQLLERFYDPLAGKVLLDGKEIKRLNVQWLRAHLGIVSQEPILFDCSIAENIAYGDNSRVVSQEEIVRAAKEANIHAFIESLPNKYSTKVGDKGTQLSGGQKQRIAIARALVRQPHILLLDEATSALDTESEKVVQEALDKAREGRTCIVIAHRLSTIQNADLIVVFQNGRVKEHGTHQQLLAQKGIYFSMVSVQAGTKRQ

[2] = biological target: T1, ATP-dependent translocase ABCB1 (Homo sapiens, UniProt P08183); test: as §1; type: cell-based, CCRF-CEM
T1 sequence (P08183 whole entry): as above

Saccharomyces cerevisiae [3] = test: Relative antifungal activity (against Saccharomyces cerevisiae) compared to AbA
Saccharomyces cerevisiae [4] = test: Minimum growth-inhibitory concentration against Saccharomyces cerevisiae ATCC 9763 by agar dilution method by the suspension of a fungi containing ~5 x 10e (7) cells/mL.; type: functional
Summary of the method: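 Agar dilution on Sabouraud–dextrose agar plates with graded compound concentrations. A loopful of yeast suspension (about 5 × 10⁷ cells/mL) was streaked on the surface. Plates were incubated at 30 °C for 3 days. MIC is the lowest concentration with no detectable growth.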

[5] = biological target: T1, ATP-dependent translocase ABCB1; test: Direct comparison of the antifungal activities with the relative Pgp-inhibitory potencies, calculated by comparing ug/mL IC50(or IC20).; type: functional
[6] = Antifungal activity was determined by its potency compared with that of AbA. Value is determined as ratio of AbA to the analogue.; type: functional
Summary of the method: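 Agar dilution MIC against S. cerevisiae ATCC 9763 on Sabouraud–dextrose agar plates containing graded compound concentrations. A loopful of about 5 × 10⁷ cells/mL suspension was streaked on the surface, and plates were incubated at 30 °C for 3 days. MIC was the lowest concentration with no detectable growth. The value is the AbA/analogue activity ratio.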

[7] = biological target: T1, ATP-dependent translocase ABCB1

Row | IC20 [1] [nM] | IC50 [2] [nM] | antifungal AbA/analogue ratio (Saccharomyces cerevisiae [3]) | MIC (Saccharomyces cerevisiae [4]) [µg/mL] | Pgp AbA/analogue ratio [5] | Structure (SMILES) | AbA/analogue ratio [6] | IC50 [7] [nM]
1 | > 31000 | > 31000 | < 0.016 | > 25 | < 0.1 | CC[C@H](C)[C@@H]1NC(=O)[C@@H]2CCCN2C(=O)[C@@H](C)N(C)C(=O)[C@H](CO)NC(=O)[C@H](C(C)C)N(C)C(=O)[C@@H]([C@@H](C)CC)OC(=O)[C@H](C(C)(C)O)N(C)C(=O)[C@H](CC(C)C)NC(=O)[C@H](C(C)C)N(C)C1=O |  | 
2 | 640 | 2110 | 0.25 | 1.6 (≈ 1.41 µM) | 1 | CC[C@H](C)[C@@H]1NC(=O)[C@@H]2CCCN2C(=O)[C@@H](C)N(C)C(=O)[C@H](Cc2ccc(OCC3CCCCC3)cc2)NC(=O)[C@H](C(C)C)N(C)C(=O)[C@@H]([C@@H](C)CC)OC(=O)[C@H](C(C)(C)O)N(C)C(=O)[C@H](CC(C)C)NC(=O)[C@H](C(C)C)N(C)C1=O |  | 

Further lines, the molecule ahead of its results:

Row | Structure (SMILES) | IC20 [1] [nM] | IC50 [2] [nM] | antifungal AbA/analogue ratio (Saccharomyces cerevisiae [3]) | MIC (Saccharomyces cerevisiae [4]) [µg/mL] | Pgp AbA/analogue ratio [5] | AbA/analogue ratio [6] | IC50 [7] [nM]
3 | CC[C@@H](C)[C@@H]1NC(=O)[C@@H]2CCCN2C(=O)[C@H](Cc2ccccc2)N(C)C(=O)[C@H](Cc2ccccc2)NC(=O)[C@H](C(C)C)N(C)C(=O)[C@@H]([C@@H](C)CC)OC(=O)CN(C)C(=O)[C@H](CC(C)C)NC(=O)[C@H](C(C)C)N(C)C1=O |  |  |  |  |  | <0.016 | 
4 | CC[C@@H](C)[C@@H]1NC(=O)[C@@H]2CCCN2C(=O)[C@H](Cc2ccccc2)N(C)C(=O)[C@H](Cc2ccccc2)NC(=O)[C@H](C(C)C)N(C)C(=O)[C@@H](C(C)C)OC(=O)[C@H](C(C)(C)O)N(C)C(=O)[C@H](CC(C)C)NC(=O)[C@H](C(C)C)N(C)C1=O | 340 | 1100 | 1 |  | 2.1 |  | 
5 | CC[C@H](C)[C@H]1OC(=O)[C@H](C(C)(C)O)N(C)C(=O)[C@H](CC(C)C)NC(=O)[C@H](C(C)C)N(C)C(=O)[C@H](C(C)C)NC(=O)[C@@H]2CCCN2C(=O)[C@H](Cc2ccccc2)N(C)C(=O)[C@H](Cc2ccccc2)NC(=O)[C@H](C(C)C)N(C)C1=O (cyclo(F[NMeF]PV[NMeV]L[NMeVal(β-OH)][Hmp(2R,3S)][NMeV])) | 410 | 1290 |  | 0.4 (≈ 0.368 µM) | 1.8 |  | 
6 | CC[C@@H](C)[C@@H]1NC(=O)[C@@H]2CCCN2C(=O)[C@H](Cc2ccccc2)N(C)C(=O)[C@H](Cc2ccccc2)NC(=O)[C@H](C(C)C)N(C)C(=O)[C@@H]([C@H](C)CC)OC(=O)[C@H](C(C)(C)O)N(C)C(=O)[C@H](CC(C)C)NC(=O)[C@H](C(C)C)N(C)C1=O [AUREOBASIDIN A] |  |  |  |  |  |  | 2270
